Test [1] deals with T1, NAD-dependent protein deacylase sirtuin-5, mitochondrial (Homo sapiens, UniProt Q9NXA8). The experiment in a line: Inhibition of human SIRT5 using fluorogenic substrate preincubated for 1 hr in presence of NAD followed by substrate addition and measured after 15 to 30 mins by trypsin-coupled fluorescence plate reader analysis.
Target sequence in this assay (Q9NXA8 whole entry): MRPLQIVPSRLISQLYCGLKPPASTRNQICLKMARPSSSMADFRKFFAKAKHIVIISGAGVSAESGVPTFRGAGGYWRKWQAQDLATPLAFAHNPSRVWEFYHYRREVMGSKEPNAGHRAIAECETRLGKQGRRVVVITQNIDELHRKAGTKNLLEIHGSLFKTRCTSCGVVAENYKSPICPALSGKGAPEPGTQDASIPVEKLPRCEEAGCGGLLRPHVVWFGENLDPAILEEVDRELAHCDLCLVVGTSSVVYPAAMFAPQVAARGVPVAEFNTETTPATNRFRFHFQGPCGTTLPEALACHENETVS
Test [2] concerns the target T1, NAD-dependent protein deacylase sirtuin-5, mitochondrial. Put plainly: Stabilization of human SIRT5 assessed as change in melting temperature at 100 uM by thermal shift assay. The procedure, abridged:
(§1)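 Recombinant wild-type SIRT5 at 0.2 mg/ml final in 20 mM Bis-Tris propane pH 7.5 with 150 mM NaCl. The dye was 0.1 mM 1,8-ANS, and compound was at 100 μM with DMSO as the vehicle reference. Wells were overlaid with silicon oil and heated continuously from 25 °C to 90 °C. Tm came from fluorescence melt curves versus the DMSO control. Each reaction was run in quadruplicate.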
Target sequence in this assay (Q9NXA8 37-310 limits assumed): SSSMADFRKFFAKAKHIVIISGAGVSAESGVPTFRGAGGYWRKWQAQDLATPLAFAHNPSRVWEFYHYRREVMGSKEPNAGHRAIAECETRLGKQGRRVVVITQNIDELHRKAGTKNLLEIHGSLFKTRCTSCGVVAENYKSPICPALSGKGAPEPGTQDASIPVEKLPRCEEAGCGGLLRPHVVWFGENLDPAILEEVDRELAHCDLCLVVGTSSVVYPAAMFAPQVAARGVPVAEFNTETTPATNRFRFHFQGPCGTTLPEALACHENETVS

For test [3] the target is unchanged. Put plainly: Stabilization of wild type human SIRT5 assessed as melting temperature at 100 uM by thermal shift assay. The procedure, abridged: as §1
Target sequence in this assay (Q9NXA8 37-310 limits assumed): as above

Broadly, the IC50 is the concentration at which inhibition is half-maximal. The term ΔTm denotes the change in melting temperature against a reference sample. On to `O=C(O)c1ccc(NC(=S)Nc2nc(-c3ccc(C(F)(F)F)cc3)cs2)cc1O`, for which the half-maximal inhibitory concentration (IC50) in test [1] was 24.3 µM. Besides, the ΔTm in test [2] came out at 1.2 °C.
Turning to `O=C(O)c1ccc(NC(=S)Nc2nc(-c3ccc(Cl)cc3)cs2)cc1O`, the ΔTm in test [2] came to 1.1 °C.
`COc1cccc(-c2csc(NC(=S)Nc3ccc(C(=O)O)c(O)c3)n2)c1`: in test [2], the shift in melting temperature (ΔTm) was determined as 0.9 °C.
Same read-out and setting: with `O=C(O)c1ccc(NC(=S)Nc2nc(-c3ccc(F)c(F)c3)cs2)cc1O` the figure was 1.8 °C; with `N#Cc1ccc(-c2csc(NC(=S)Nc3ccc(C(=O)O)c(O)c3)n2)c(F)c1`, 1.9 °C.
Take `CCOC(=O)c1ccc(Nc2nc(-c3ccc(NC(C)=O)cc3)cs2)cc1O`: the half-maximal inhibitory concentration (IC50) in test [1] was over 400 µM. In test [2], the ΔTm was found to be 0.12 °C.
As to `O=C(O)c1ccc(NC(=S)Nc2nc(-c3ccc([N+](=O)[O-])cc3)cs2)cc1O`, the ΔTm in test [2] was 1.8 °C.
Take `O=C(O)c1ccc(NC(=S)Nc2nc(-c3ccc([N+](=O)[O-])c(S(=O)(=O)NCc4ccccc4)c3)cs2)cc1O`: in test [2], the ΔTm came to 1.8 °C.
Same read-out and setting: with `O=C(O)c1ccc(NC(=S)Nc2nc(-c3ccc(O)cc3)cs2)cc1O` the figure was 0.8 °C; with `CC(=O)Nc1ccc(-c2csc(NC(=S)Nc3ccc(C(=O)O)c(O)c3)n2)cc1`, 2.5 °C.
In general, Tm refers to the temperature at which the thermal transition is half complete. Turning to `CC(=O)Nc1ccc(-c2csc(Nc3ccc(C(=O)O)c(O)c3)n2)cc1`, the midpoint of thermal melting (Tm) in test [3] amounted to 52.8 °C. Moreover, the shift in melting temperature (ΔTm) in test [2] was 1.8 °C.
On to `CNS(=O)(=O)c1ccc(-c2csc(NC(=S)Nc3ccc(C(=O)O)c(O)c3)n2)cc1`, for which the ΔTm in test [2] amounted to 0.9 °C.
In the case of `CNS(=O)(=O)c1cccc(-c2csc(NC(=S)Nc3ccc(C(=O)O)c(O)c3)n2)c1`, the thermal shift (ΔTm) in test [2] was 0.8 °C.
Regarding `O=C(O)c1ccc(NC(=S)Nc2nc(-c3ccc(F)cc3F)cs2)cc1O`, the ΔTm in test [2] was 1.9 °C.
On the same count and under the same terms, with `Cc1ccc(-c2csc(NC(=S)Nc3ccc(C(=O)O)c(O)c3)n2)cc1` the figure was 1.4 °C; with `CC(=O)Nc1cccc(-c2csc(NC(=S)Nc3ccc(C(=O)O)c(O)c3)n2)c1`, 1.5 °C.
Take `O=C(O)c1ccc(NC(=S)Nc2nc(-c3ccc(F)cc3)cs2)cc1O`: in test [2], the ΔTm amounted to 1.3 °C.
Regarding `Cc1ccccc1-c1csc(NC(=S)Nc2ccc(C(=O)O)c(O)c2)n1`, the ΔTm in test [2] was 1.1 °C.
As to `O=C(O)c1ccc(NC(=S)Nc2nc(-c3ccccc3F)cs2)cc1O`, the shift in melting temperature (ΔTm) in test [2] turned out to be 1 °C.
`O=C(O)c1ccc(NC(=S)Nc2nc(-c3cccc(O)c3)cs2)cc1O`: in test [2], the shift in melting temperature (ΔTm) is 0.72 °C.
Consider `CC(=O)Nc1ccc(-c2csc(Nc3ccc(C(=O)O)cc3)n2)cc1`, for which the half-inhibitory concentration (IC50) in test [1] was determined as 201 µM. Also, in test [2], the ΔTm was 0.53 °C.
Consider `N#Cc1ccc(-c2csc(NC(=S)Nc3ccc(C(=O)O)c(O)c3)n2)cc1F`, for which, in test [2], the shift in melting temperature (ΔTm) turned out to be 1.8 °C.
The same measure, in the same setting: with `O=C(O)c1ccc(NC(=S)Nc2nc(-c3ccc(Br)cc3)cs2)cc1O` the figure was 1.2 °C.
On to `O=C(O)c1ccc(NC(=S)Nc2nc(-c3ccc(F)c(S(=O)(=O)NCc4ccccc4)c3)cs2)cc1O`, for which the thermal shift (ΔTm) in test [2] worked out at 1.9 °C.
`COc1ccc(-c2csc(NC(=S)Nc3ccc(C(=O)O)c(O)c3)n2)cc1`: in test [2], the thermal shift (ΔTm) was determined as 0.9 °C.
For `Cc1cccc(-c2csc(NC(=S)Nc3ccc(C(=O)O)c(O)c3)n2)c1`, in test [2], the shift in melting temperature (ΔTm) came out at 1.2 °C.
For the compound `N#Cc1ccc(-c2csc(NC(=S)Nc3ccc(C(=O)O)c(O)c3)n2)cc1`, the thermal shift (ΔTm) in test [2] is 2.1 °C.
For `O=C(O)c1ccc(NC(=S)Nc2nc(-c3cccc(C(F)(F)F)c3)cs2)cc1O`, the IC50 in test [1] turned out to be 26.8 µM. Also, the ΔTm in test [2] was 1.1 °C.
`O=C(O)c1ccc(NC(=S)Nc2nc(-c3ccc(F)c(S(=O)(=O)NC4CCCC4)c3)cs2)cc1O`: the ΔTm in test [2] came to 1.3 °C.
For the compound `O=C(O)c1ccc(NC(=S)Nc2nc(-c3cccc(F)c3)cs2)cc1O`, the thermal shift (ΔTm) in test [2] is 1.22 °C.
On the same count and under the same terms, with `O=C(O)c1ccc(NC(=S)Nc2nc(-c3ccc([N+](=O)[O-])c(F)c3)cs2)cc1O` the figure was 1.8 °C.
Regarding `Cc1ccc(C(=O)Nc2ccc(S(=O)(=O)O)c3cc(S(=O)(=O)O)cc(S(=O)(=O)O)c23)cc1NC(=O)c1cccc(NC(=O)Nc2cccc(C(=O)Nc3cc(C(=O)Nc4ccc(S(=O)(=O)O)c5cc(S(=O)(=O)O)cc(S(=O)(=O)O)c45)ccc3C)c2)c1`, the Tm in test [3] was 51 °C.
Regarding `O=C(O)c1ccc(NC(=S)Nc2nc(-c3ccc([N+](=O)[O-])cc3F)cs2)cc1O`, the ΔTm in test [2] worked out at 1.6 °C.
`CC(=O)Nc1ccccc1-c1csc(NC(=S)Nc2ccc(C(=O)O)c(O)c2)n1`: the ΔTm in test [2] was found to be 0.9 °C.

(Values after ChEMBL document CHEMBL5108003, “Identification of 2-hydroxybenzoic acid derivatives as selective SIRT5 inhibitors” (Eur J Med Chem, 2022).)
